Screening data from PubChem.
RGS4 inh: inhibitors of human RGS4; P49798; HEK293 M3R/RGS4 inducible, Fluo-4 calcium flux; hits give high values; triggered by carbachol at its EC20; B-score at 10 µM; actives 0.45% (n = 310,000); AID 463165;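 active = B-score, a plate-corrected calcium signal, over three deviations above library mean, with baseline fluorescence within five deviations of library mean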;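 also: RGS4 expression induced by doxycycline in cells with stable M3 receptor; B-score is computed from the integrated fluorescence ratio over baseline after carbachol; higher B-score means a larger calcium signal and so more RGS4 inhibition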
Target sequence (P49798 whole entry, looked up): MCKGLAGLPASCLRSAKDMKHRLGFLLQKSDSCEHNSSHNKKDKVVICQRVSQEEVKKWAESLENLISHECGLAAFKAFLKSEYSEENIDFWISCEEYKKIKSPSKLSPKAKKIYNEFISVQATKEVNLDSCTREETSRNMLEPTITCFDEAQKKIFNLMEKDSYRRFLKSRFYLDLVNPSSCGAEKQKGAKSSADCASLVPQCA
MrgX1 agonist: activates human MrgX1 receptor signaling; MrgX1-HEK293 cells, Fluo-4 calcium fluorescence, agonist mode; hits give high values; B-score at 10 µM; actives 0.44% (n = 310,000); AID 588627;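 active = calcium response B-score plate-corrected fluorescence ratio at least 3 library SD, with starting fluorescence B-score inside 5 SD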
Target sequence (Q96LB2 whole entry, looked up): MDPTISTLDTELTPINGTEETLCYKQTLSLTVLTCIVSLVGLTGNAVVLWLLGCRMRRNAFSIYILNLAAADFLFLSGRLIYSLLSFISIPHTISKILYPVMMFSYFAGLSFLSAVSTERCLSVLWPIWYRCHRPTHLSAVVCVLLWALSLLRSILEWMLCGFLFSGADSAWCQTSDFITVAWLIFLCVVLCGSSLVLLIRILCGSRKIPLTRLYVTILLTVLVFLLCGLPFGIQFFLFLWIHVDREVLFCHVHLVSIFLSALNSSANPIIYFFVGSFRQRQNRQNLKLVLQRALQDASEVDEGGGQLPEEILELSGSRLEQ
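System – MrgX1-expressing HEK293 cells · Incubation – cells plated overnight, dye loaded 0.5 h 37 °C, 0.5 h room temperature · Technique – kinetic Fluo-4 NW fluorescence of intracellular calcium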
MrgX1 PAM: allosterically activates human MrgX1 receptor signaling; actives 0.63% (n = 310,000); MrgX1-HEK293, Fluo-4 calcium flux, FDSS; hits give high values; B-score at 10 µM; AID 588675;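 active = plate-corrected calcium response at least 3 library SD above typical, normal starting fluorescence, not activating the receptor alone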;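 also: compound read alongside a low EC10 to EC30 dose of BAM8-22 agonist; peak minus trough fluorescence over baseline measured at the second addition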
MrgX1 antag: blocks BAM8-22 activation of human MrgX1 receptor. Q96LB2. MRGX1-HEK293 calcium flux, Fluo-4, BAM8-22 antagonism; hits give low values. B-score at 10 µM. actives 1.3% (n = 310,000). AID 588676;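 active = calcium-response B-score plate-corrected more than 3 library SD below zero, starting fluorescence within 5 deviations, no agonist response on first addition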;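 also: peak minus trough fluorescence over baseline after final BAM8-22 challenge near maximal dose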
RGS4 act: potentiators or activators of RGS4 | HEK293 M3R/inducible RGS4, carbachol calcium flux Fluo4; hits give low values | B-score at 10 µM | actives 0.92% (n = 310,000) | AID 463111;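 active = B-score of the integrated calcium signal more than 4 SD below the library mean, with starting fluorescence not abnormally high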;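 also: negative B-score means reduced calcium response which marks RGS4 activation or potentiation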
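System – HEK293 FlpIn-TREx cells, stable M3R, doxycycline-inducible RGS4 · Reagent – ECmax carbachol challenge · Times – compound preincubation 20 min at room temperature before agonist · Technique – Fluo4 fluorescence kinetic imaging of calcium · Measure – B score of integrated Fluo4 ratio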
MrgX1 allo conf: human MrgX1 positive allosteric modulation, re-confirmation. shares compounds with MrgX1 PAM. MrgX1-HEK293, Fluo-4 calcium fluorescence, FDSS. activation (ratio percentage), % at 10 µM. actives 13% (n = 1,200);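 active = ratio at least 3 SD above the weak peptide control, stable starting fluorescence, no direct agonism earlier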;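 also: compound followed by low BAM8-22 agonist challenge near EC20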
HEK293 Ca flux: activity in parental HEK293 cells lacking MrgX1 | fluorescence ratio F(max-min)/F0 at 10 µM | actives 2% (n = 4,000) | shares compounds with MrgX1 antag | Fluo-4 calcium fluorescence, FDSS;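 active = duplicate-averaged calcium fluorescence ratio at least three times the standard deviation of buffer wells, a nonspecific response in parental cells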
HEK293 Ca counter: activity in parental HEK293 cells without MrgX1 | shares compounds with MrgX1 antag | parental HEK293 calcium flux, Fluo-4 fluorescence ratio; hits give high values | fluorescence ratio F(max-min)/F0 at 10 µM | actives 0.4% (n = 4,000);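 active = calcium fluorescence ratio, averaged over duplicates, at least 3 SD of the buffer-well ratio, meaning a nonspecific response in receptor-free cells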;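 also: untransfected parental HEK293 lacking MrgX1 used as counterscreen for MrgX1 allosteric activators; fluorescence change taken during the second addition on a kinetic imager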
HEK293 Ca cntr2: MrgX1 activator counter-screen hit in parental HEK293 cells; shares compounds with MrgX1 antag; Fluo-4 calcium fluorescence (FDSS); hits give high values; fluorescence ratio F(max-min)/F0 at 10 µM; actives 8.7% (n = 4,000);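 active = calcium fluorescence ratio at least three times the spread of buffer wells, meaning a non-specific response in parental cells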
Numbers without * were called inactive; i = inactive; x = not tested or not shown. Compounds with a hit are over-represented: about 3.5% of the library has one in this group of screens.

SMILES	RGS4 inh	MrgX1 agonist	MrgX1 PAM	MrgX1 antag	RGS4 act	MrgX1 allo conf	HEK293 Ca flux	HEK293 Ca counter	HEK293 Ca cntr2
Cc1cc(NC(=O)c2c(Cl)c(C)nn2C)no1	i	i	i	i	i	x	x	x	x
CS(=O)(=O)c1ccc2nc(NC(=O)c3cccs3)sc2c1	x	i	24*	i	x	17%*	i	i	i
Cc1nc2ccccc2cc1OCc1ccccc1	i	i	6.6*	i	i	i	i	i	i
COc1cc(SC)ccc1C(=O)OCC(=O)N1CCCC1	i	i	11*	i	i	i	i	i	i
c1ccc(-c2nc3nc4ccccc4nc3n2CC2CCCO2)cc1 (stereo not given)	i	i	7*	i	i	i	i	i	i
O=C(CCc1ccccc1)N=C1SC2CS(=O)(=O)CC2N1c1cccc(F)c1 (stereo not given)	i	i	i	i	i	x	x	x	x
Nc1nc(C23CC4CCC(CC(C4)C2)C3)cs1	i	i	7.1*	i	i	i	i	i	i
COCCCNC(=O)C(C)N1c2cccc3cccc(c23)S1(=O)=O (stereo not given)	i	i	i	i	i	x	x	x	x
O=C(O)Cn1cnc2c(oc3ccccc32)c1=O	i	i	i	i	i	x	x	x	x
Cc1ccc2nc(-c3ccc(N4C(=O)CC(N5CCC(C(N)=O)CC5)C4=O)cc3)sc2c1 (stereo not given)	i	i	i	i	i	x	x	x	x
O=C(Nc1ccc(-c2ccccc2)cc1)c1ccccc1	i	i	i	i	i	x	x	x	x
O=C(Cc1c(O)c2ccccc2[nH]c1=O)NC1CCCCCC1	i	i	i	i	i	x	x	x	x
CS(=O)(=O)n1nc(OC(=O)c2cccc3ccccc23)cc1N	i	i	6.5*	i	i	14%*	i	i	i
COc1ccc(C(=O)CCN2CCN(c3ccccc3F)CC2)cc1	i	i	20*	i	i	i	i	i	i
O=C(COC(=O)c1ccco1)Nc1nc2ccc([N+](=O)[O-])cc2s1	i	i	i	i	i	x	x	x	x
CN(C)CC(C)(C)CNS(=O)(=O)c1cccc2nsnc12	i	i	i	i	i	x	x	x	x
COC(=O)C(NC(C)=O)(Nc1nc2c(C)cc(C)cc2s1)C(F)(F)F (stereo not given)	i	i	17*	i	i	i	i	i	i
Oc1[nH]c2ccc(Br)cc2c1N=Nc1ccc(C(F)(F)F)cn1	i	i	i	i	i	x	x	x	x
Cc1ccc(OCCCNCCO)c(Br)c1	i	i	7.5*	i	i	i	i	i	i
COc1ccc(NC(=S)N2CCC(N(C)CC3CCCO3)CC2)cc1Cl (stereo not given)	i	i	i	i	i	x	x	x	x
O=C(NC1CCCC1)c1nc2c(nnn2Cc2ccccc2Cl)c(=O)[nH]1	i	i	i	i	i	x	x	x	x
O=C(COc1ccccc1)N1CCN=C1SCc1ccc(F)cc1	i	i	8.6*	i	i	i	i	i	i
CCc1cc(C(=O)Nc2cc(S(=O)(=O)N(C)C)ccc2C)sc1C	i	i	8.4*	i	i	i	i	i	i
O=[N+]([O-])c1ccccc1S(=O)(=O)N1CCN(C2CCCC2)CC1	i	i	i	i	i	x	x	x	x
CCN(CC)CCN(C)C1CCC(c2ccccc2)CC1 (stereo not given)	x	i	i	i	x	x	x	x	x
SMILES	RGS4 inh	MrgX1 agonist	MrgX1 PAM	MrgX1 antag	RGS4 act	MrgX1 allo conf	HEK293 Ca flux	HEK293 Ca counter	HEK293 Ca cntr2
NC(=O)C1CCN(C(=O)CCC(=O)c2ccc(Br)cc2)CC1	i	i	8.7*	i	i	i	i	i	i
COc1ccc(CN(C)C(=O)c2[nH]c(C)c(C(C)=O)c2C)cc1F	i	i	i	i	i	x	x	x	x
CCC(C)(C)n1nnnc1C(c1ccc(Cl)cc1)N1CCN(C)CC1 (stereo not given)	i	i	11*	i	i	i	i	i	i
O=C(CSc1nnc(COc2ccc(Cl)cc2Cl)o1)Nc1ccccn1	i	i	i	i	i	x	x	x	x
CCCCCCCOC(=O)C1=C(C)Nc2ncnn2C1c1cccs1 (stereo not given)	i	i	i	i	i	x	x	x	x
OC(CCN1CCCCC1)(c1ccccc1)C1C[C@@H]2C=C[C@H]1C2 (stereo not given in full)	x	i	6.5*	i	x	i	i	i	i
COc1ccc(N2CCOCC2)c(NC(=O)COc2cccc(C)c2C)c1	i	i	12*	i	i	i	i	i	i
Fc1ccc(-c2cc(C(F)(F)F)nc(-n3cccn3)n2)cc1	i	i	8.2*	i	i	32%*	i	i	i
Cc1cccc(-n2c(=O)c3ccccc3n3c(=S)[nH]nc23)c1C	i	i	i	i	i	x	x	x	x
O=C(Nc1ccccc1)N(Cc1ccc(Cl)cc1)CC(O)C(F)(F)F (stereo not given)	i	i	6.5*	i	i	i	i	i	i
Cn1c(=O)c2c(nc(CN3CCc4ccccc4C3)n2Cc2ccccc2)n(C)c1=O	i	i	17*	i	i	13%*	i	i	i
CCCOc1ccc(-c2nn(-c3ccccc3)cc2/C=C2\SC(=S)N(C3CCS(=O)(=O)C3)C2=O)cc1 (stereo not given)	i	i	i	i	i	x	x	x	x
CCOC(=O)Cc1csc(NC(=O)c2ccc(Br)cc2)n1	i	i	12*	i	i	i	i	i	i
CCN1C(=O)C(CC(=O)Nc2ccc(F)cc2)N(Cc2ccco2)C1=S (stereo not given)	i	i	9.2*	i	i	i	i	i	i
CN1C(=O)CSC1=NC12CC3CC(CC(C3)C1)C2	i	i	8.2*	i	i	i	i	i	i
COc1ccc(OC)c2c1sc(=NC(=O)C1COc3ccccc3O1)n2C (stereo not given)	i	i	i	i	i	x	x	x	x
